Laboratory results from PubChem BioAssay AID504449 (Broad Institute, 2011).
Records with an inconclusive call do not appear. Calls of active or inactive are those of the source.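 The calls were made as follows: active = compounds lowering viability signal with fitted half-maximal potency within ten times the top dose, in every repeat run; inconclusive = repeat runs disagree, or weak flat or poorly fitted curves; inactive = every run inactive, including flat or rising signals.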

system: HMLE_shECad breast CSC viability, CellTiter-Glo, 72 h; assay: breast CSC-like cell growth inhibition – CellTiter-Glo luminescence, powder samples, set 4, dose response (AID 504449); conditions: not given
How it was run: (§1)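 System – HMLE_shECad breast CSC model cells · Input – 2000 cells per well · Medium – serum-free CSC medium · Dosing – 100 nL compound per well, added by pin transfer · Schedule – ≥4 h cell settling at 37 °C, ~70-74 h compound exposure · Measured by – CellTiter-Glo luminescence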

Compound	AC50 [µM]
Cc1csc(NC(=O)c2ccc(COc3cccc(C(F)(F)F)c3)o2)n1	1.57
Cc1csc(NC(=O)c2ccc(COc3ccc(Cl)cc3)o2)n1	2.82
Cc1csc(NC(=O)c2ccc(COc3ccccc3C#N)o2)n1	0.917
Cc1csc(NC(=O)c2ccc(COc3ccc(OC(F)(F)F)cc3)o2)n1	3.16
O=C(N/N=C/c1ccc[nH]1)C1COc2cc3ccccc3cc2O1 (stereo not given)	4.2
CC(C)c1ccc(/C=C/C(=O)Nc2nncs2)cc1	13.6
O=C(Nc1nc2cccc(Cl)c2s1)c1ccc(COc2ccccc2)o1	4.49
Cc1ccc(C)c(OCC(=O)N/N=C/c2ccc[nH]2)c1	9.05
O=C(N/N=C/c1ccc[nH]1)C1CC1c1ccccc1 (stereo not given)	12.9
Cc1csc(NC(=O)c2ccc(COc3cccc(C#N)c3)o2)n1	2.07
Cc1ccc(/C=C/C(=O)NC2=NCCS2)cc1	16
Cc1csc(NC(=O)c2ccc(COc3ccc(F)cc3)o2)n1	5.65
O=C(COc1ccc2ccccc2c1Br)N/N=C/c1ccc[nH]1	1.11
O=C(COc1ccc(Br)cc1)N/N=C/c1ccc[nH]1	15.3
CC[C@@H](C(=O)O)C1CC[C@H](C)C([C@@H](C)[C@H](O)[C@H](C)C(=O)[C@H](CC)C2O[C@]3(C=C[C@@H](O)[C@]4(CC[C@@](C)(C5CC[C@](O)(CC)[C@H](C)O5)O4)O3)[C@H](C)C[C@@H]2C)O1 (stereo not given in full)	0.01
Cc1csc(NC(=O)c2ccc(COc3ccccc3F)o2)n1	0.019
Cc1csc(NC(=O)c2ccc(COc3ccccc3C(F)(F)F)o2)n1	0.065
Cc1csc(NC(=O)c2ccc(COc3cccc(F)c3)o2)n1	10.1

Compound	AC50 [µM]
O=C(COc1ccc(Cl)cc1Br)N/N=C/c1ccc[nH]1	3.16
Cc1csc(NC(=O)c2ccc(COc3ccccc3Cl)o2)n1	0.045
Cc1csc(NC(=O)c2ccc(COc3ccc(C#N)cc3)o2)n1	11.5
CC(C)(C)c1ccc(C2CC2C(=O)N/N=C/c2ccc[nH]2)cc1 (stereo not given)	0.787
Cc1cccc(OCC(=O)N/N=C/c2ccc[nH]2)c1C	24.6
COc1ccccc1OCc1ccc(C(=O)Nc2nc(C)cs2)o1	1.63
O=C(CSc1cc(Cl)ccc1Cl)N/N=C/c1ccc[nH]1	2.27
COc1ccc(OCc2ccc(C(=O)Nc3nc(C)cs3)o2)cc1	29.4
Cc1csc(NC(=O)c2ccc(COc3cccc(Cl)c3)o2)n1	0.572
CC(C)c1ccc(/C=C/C(=O)Nc2nccs2)cc1	3.54
Cc1csc(NC(=O)c2ccc(COc3ccccc3OC(F)(F)F)o2)n1	0.24
Cc1csc(NC(=O)c2ccc(COc3cccc(OC(F)(F)F)c3)o2)n1	0.439
O=C(/C=C/c1cccc(Cl)c1)NC1=NCCS1	15
CC(C)c1ccc(/C=C/C(=O)Nc2nccn2C)cc1	4.65
COc1cccc(OCc2ccc(C(=O)Nc3nc(C)cs3)o2)c1	0.081
CC(C)c1ccc(/C=C/C(=O)Nc2ccccn2)cc1	25.5
CC(C)c1ccc(/C=C/C(=O)N(C)Cc2ccccc2)cc1	19.2
Cc1csc(NC(=O)c2ccc(COc3ccc(C(F)(F)F)cc3)o2)n1	2.01

system: not listed separately; assay: as above; conditions: HMLE_shECad breast CSC viability, CellTiter-Glo, 72 h; at 30 µM (top of the series)
How it was run: as §1

Compound	activity change, negative = inhibition
O=C(Nc1ccccn1)c1ccc(COc2ccccc2)o1	-28.5% (inactive)
Cn1ccnc1NC(=O)c1ccc(COc2ccccc2)o1	-15.5% (inactive)
O=C(N/N=C/c1ccn[nH]1)c1cc2ccccc2o1	26.2% (inactive)
O=C(NC1=NCCS1)/C(F)=C/c1ccccc1	10.8% (inactive)
Cc1cc(C)c(/C=N/NC(=O)COc2c(Cl)cc(Cl)cc2Cl)[nH]1	-14.5% (inactive)
CC(C)c1ccc(/C=C/C(=O)NCc2ccccc2)cc1	-6.44% (inactive)
O=C(/C=C/c1ccc(C(F)(F)F)cc1)NC1=NCCS1	-1.72% (inactive)
C/C(=C\c1ccccc1)C(=O)NC1=NCCS1	8.28% (inactive)
O=C(c1ccc(COc2ccccc2)o1)N1CCOCC1	2% (inactive)
CC(C)c1ccc(/C=C/C(=O)N2CCOCC2)cc1	17.8% (inactive)
COc1cccc(/C=C/C(=O)NC2=NCCS2)c1	-21% (inactive)
O=S(=O)(/C=C/c1ccccc1)NC1=NCCS1	14.4% (inactive)
O=C(COc1c(Cl)cc(Cl)cc1Cl)N/N=C/c1ccn[nH]1	6.67% (inactive)
COc1ccccc1OCC(=O)N/N=C/c1ccc[nH]1	9.18% (inactive)
Cc1ccc2cc(C(=O)NC3=NCCS3)n(C)c2c1	-17.3% (inactive)
O=C(COc1ccc(Cl)cc1Cl)N/N=C/c1ccn[nH]1	1.84% (inactive)
Cc1csc(NC(=O)c2ccc(CO)o2)n1	-1.83% (inactive)
C(=C\c1ccccc1)/CNC1=NCCS1	10.6% (inactive)
O=C(Nc1nccs1)c1ccc(COc2ccccc2)o1	6.69% (inactive)
